Reference: publication PMC4407950 (Journal of Clinical Pharmacology, 2014)
Read-outs that look alike come from different tables or passages of the source.

What was measured:
[1] = format: in vivo, human; settings: for AUC(0–∞), ratio of geometric least-squares means (90% confidence interval) / C24, ratio of geometric least-squares means (90% confidence interval) / Cmax, ratio of geometric least-squares means (90% confidence interval) / reduction of plasma dolutegravir AUC(0–∞) / reduction of plasma dolutegravir C24 / reduction of plasma dolutegravir Cmax: fasted; for Tmax: human, plasma, oral, median (range)
Outline: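 Healthy adults were randomized to 2 cohorts of 4 treatments: test compound 50 mg single dose fasted, then with calcium supplement (1,200 mg) or iron supplement (324 mg) fasted, with a ~30% fat meal, or 2 h before the supplement fasted. Washout was ≥7 days. K2EDTA plasma was sampled predose to 48 h. Noncompartmental parameters were log-transformed and fitted by mixed model, giving geometric LS mean ratios with 90% CI.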

Safety evaluation = format: in vivo, human; settings: for subjects who experienced AEs: six subjects
Outline: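 Subjects were housed from Day −1 to Day 3 of each crossover period. Each period included serum chemistry, hematology, urinalysis, vital signs and 12-lead ECG. Adverse events were monitored through the treatment phase and at follow-up 7–14 days after the last dose.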

[2] = cited from earlier work
[3] = in the absence of added supplement; cited from earlier work
[4] = Dolutegravir 2 h prior + CC, fasted vs. dolutegravir alone
[5] = Dolutegravir 2 h prior + FF, fasted vs. dolutegravir alone
[6] = Dolutegravir + CC, fasted vs. dolutegravir alone
[7] = Dolutegravir + CC, fed vs. dolutegravir + CC
[8] = Dolutegravir + CC, fed vs. dolutegravir alone
[9] = Dolutegravir + FF, fasted vs. dolutegravir alone
[10] = Dolutegravir + FF, fed vs. dolutegravir + FF
[11] = Dolutegravir + FF, fed vs. dolutegravir alone
[12] = co-administered with calcium carbonate 1,200 mg
[13] = co-administered with ferrous fumarate 324 mg
[14] = Maalox 2 hours after dolutegravir administration
[15] = concurrent administration of Maximum Strength Maalox, fasted

C[C@@H]1CCO[C@H]2Cn3cc(C(=O)NCc4ccc(F)cc4F)c(=O)c(O)c3C(=O)N12 [Dolutegravir]
AUC(0–∞), ratio of geometric least-squares means (90% confidence interval) [1, 4]: 0.94 (0.72, 1.23) | C24, ratio of geometric least-squares means (90% confidence interval) [1, 4]: 0.90 (0.68, 1.19) | Cmax, ratio of geometric least-squares means (90% confidence interval) [1, 4]: 1.00 (0.78, 1.29) | AUC(0–∞), ratio of geometric least-squares means (90% confidence interval) [1, 5]: 0.95 (0.77, 1.15) | C24, ratio of geometric least-squares means (90% confidence interval) [1, 5]: 0.92 (0.74, 1.13) | Cmax, ratio of geometric least-squares means (90% confidence interval) [1, 5]: 0.99 (0.81, 1.21) | AUC(0–∞), ratio of geometric least-squares means (90% confidence interval) [1, 6]: 0.61 (0.47, 0.80) | C24, ratio of geometric least-squares means (90% confidence interval) [1, 6]: 0.61 (0.47, 0.80) | Cmax, ratio of geometric least-squares means (90% confidence interval) [1, 6]: 0.63 (0.50, 0.81) | AUC(0–∞), ratio of geometric least-squares means (90% confidence interval) [1, 7]: 1.78 (1.36, 2.33) | C24, ratio of geometric least-squares means (90% confidence interval) [1, 7]: 1.76 (1.33, 2.33) | Cmax, ratio of geometric least-squares means (90% confidence interval) [1, 7]: 1.70 (1.32, 2.18) | AUC(0–∞), ratio of geometric least-squares means (90% confidence interval) [1, 8]: 1.09 (0.84, 1.43) | C24, ratio of geometric least-squares means (90% confidence interval) [1, 8]: 1.08 (0.81, 1.42) | Cmax, ratio of geometric least-squares means (90% confidence interval) [1, 8]: 1.07 (0.83, 1.38) | AUC(0–∞), ratio of geometric least-squares means (90% confidence interval) [1, 9]: 0.46 (0.38, 0.56) | C24, ratio of geometric least-squares means (90% confidence interval) [1, 9]: 0.44 (0.36, 0.54) | Cmax, ratio of geometric least-squares means (90% confidence interval) [1, 9]: 0.43 (0.35, 0.52) | AUC(0–∞), ratio of geometric least-squares means (90% confidence interval) [1, 10]: 2.14 (1.76, 2.61) | C24, ratio of geometric least-squares means (90% confidence interval) [1, 10]: 2.28 (1.85, 2.81) | Cmax, ratio of geometric least-squares means (90% confidence interval) [1, 10]: 2.41 (1.97, 2.94) | AUC(0–∞), ratio of geometric least-squares means (90% confidence interval) [1, 11]: 0.98 (0.81, 1.20) | C24, ratio of geometric least-squares means (90% confidence interval) [1, 11]: 1.00 (0.81, 1.23) | Cmax, ratio of geometric least-squares means (90% confidence interval) [1, 11]: 1.03 (0.84, 1.26) | reduction of plasma dolutegravir AUC(0–∞) [1, 12]: 39% | reduction of plasma dolutegravir C24 [1, 12]: 39% | reduction of plasma dolutegravir Cmax [1, 12]: 37% | reduction of plasma dolutegravir AUC(0–∞) [1, 13]: 54% | reduction of plasma dolutegravir C24 [1, 13]: 56% | reduction of plasma dolutegravir Cmax [1, 13]: 57% | plasma exposures, dose separation ([1]; dolutegravir fasted 2 hours prior to calcium carbonate or ferrous fumarate): counteracted the effect | plasma exposures, co-administration with supplement and a meal ([1]; dolutegravir with calcium carbonate or ferrous fumarate, fed (moderate-fat meal)): counteracted the effect | Tmax ([1]; dolutegravir 50 mg + calcium carbonate 1,200 mg, fed (moderate-fat meal), n = 11): 3 h | Tmax ([1]; dolutegravir 50 mg + ferrous fumarate 324 mg, fed (moderate-fat meal), n = 10): 3.5 h | increase of dolutegravir AUC by a moderate-fat meal ([1]; in the presence of calcium carbonate): 78% | increase of dolutegravir AUC by a moderate-fat meal ([1]; in the presence of ferrous fumarate): 114% | effect of co-administration on tmax of dolutegravir ([1]; with calcium carbonate or ferrous fumarate): no effect | subjects who experienced AEs (Safety evaluation; Cohort 1 (calcium carbonate)): 50% | subjects who experienced AEs (Safety evaluation; Cohort 2 (ferrous fumarate)): 50% | severity of all adverse events (Safety evaluation; both cohorts): Grade 1 | changes in mean or median hematology or clinical chemistry values (Safety evaluation; human, in vivo): No consistent, treatment-related, or clinically significant changes | changes in vital signs or ECGs (Safety evaluation; human, in vivo): No clinically significant changes | decrease of dolutegravir mean AUC [2, 14]: 26% | decrease of dolutegravir mean C24 [2, 14]: 30% | decrease of dolutegravir mean Cmax [2, 14]: 18% | effect of omeprazole on dolutegravir exposure ([2]; clinical study in humans): no effect | decrease of dolutegravir mean AUC [2, 15]: 74% | decrease of dolutegravir mean C24 [2, 15]: 74% | decrease of dolutegravir mean Cmax [2, 15]: 72% | increase of dolutegravir AUC by a moderate-fat meal [3]: 41%
